Experimental data collected from several papers.
Each line is one published result; the experiments were not run side by side.
Technique: competition with immobilised ligand
RPS6KA2 N-terminal kinase domain: Ribosomal protein S6 kinase alpha-2, N-terminal kinase domain (RPS6KA2, Homo sapiens, UniProt Q15349)
RPS6KA2 C-terminal kinase domain: Ribosomal protein S6 kinase alpha-2, C-terminal kinase domain (RPS6KA2, Homo sapiens, UniProt Q15349)

COc1cnc(Nc2cccc(S(N)(=O)=O)c2)nc1N1CCN(c2ccccc2)CC1
remaining binding (RPS6KA2 N-terminal kinase domain; binding; 1 µM): 93%

CC1CCCN1c1nccc(-c2cnn3ncccc23)n1 (stereo not drawn)
remaining binding (RPS6KA2 N-terminal kinase domain; binding; 1 µM): 100%

COc1cnc(Nc2cccc(S(N)(=O)=O)c2)nc1N1CCN(c2ccccc2)C(=O)C1
remaining binding (RPS6KA2 C-terminal kinase domain; binding; 1 µM): 100%

O=C(NCC1CCOCC1)c1n[nH]cc1NC(=O)c1c(F)cccc1F
remaining binding (RPS6KA2 N-terminal kinase domain; binding; 1 µM): 100%

COc1ccc2cc(OCC3(C(=O)O)CN(C(=O)c4ccc(F)cc4)C3)ccc2c1
remaining binding (RPS6KA2 C-terminal kinase domain; cell-free assay; 1 µM): 100%

N[C@@H]1CCN(c2nccc(-c3cnn4ncccc34)n2)C1
remaining binding (RPS6KA2 N-terminal kinase domain; binding; 1 µM): 100%

C[C@@H](c1ccc(-n2cnc3c(N)ncnc32)cc1)N1CCc2nn(C)c(Cc3ccccc3)c2C1=O
remaining binding (RPS6KA2 C-terminal kinase domain; binding; 0.1 µM): 78%

O=C(Nc1c[nH]nc1C(=O)NC1CCNCC1)c1cc(F)cc(F)c1
remaining binding (RPS6KA2 C-terminal kinase domain; binding; 1 µM): 100%

CN(CCCC(F)(F)F)c1nccc(-c2cnn3ncccc23)n1
remaining binding (RPS6KA2 N-terminal kinase domain; binding; 1 µM): 86%

Nc1ncc2c(n1)-c1c([nH]c3ccc(C#CC4CC4)cc13)CCCC2
remaining binding (RPS6KA2 N-terminal kinase domain; binding; 1 µM): 91%

CCN1CCN(Cc2ccc(C(=O)Nc3ccc(C)c(Oc4ccc5c(c4)CC(=O)N5)c3)cc2C(F)(F)F)CC1
remaining binding (RPS6KA2 N-terminal kinase domain; binding; 1 µM): 100%

COc1ccc2c(O[C@@H]3C[C@H]4C(=O)N[C@]5(C(=O)O)CC5/C=C\CCCCC[C@H](NC(=O)OC5CCCC5)C(=O)N4C3)cc(-c3csc(NC(=O)C(C)C)n3)nc2c1C (stereo partly drawn)
remaining binding (RPS6KA2 C-terminal kinase domain; cell-free assay; 1 µM): 100%

CN(C)c1nccc(-c2cnc3ncccn23)n1
remaining binding (RPS6KA2 C-terminal kinase domain; binding; 1 µM): 91%

O=C(NCCCN1CCOCC1)c1ccc(Nc2nccc(-c3cc4ccccc4s3)n2)cc1
remaining binding (RPS6KA2 N-terminal kinase domain; binding; 1 µM): 100%

CS(=O)(=O)N1CCCC(NC(=O)[C@H](CCC2CCCCC2)NC(=O)c2ccc(CNC(=O)c3cnc4ccccn34)cc2)C1 (stereo partly drawn)
remaining binding (RPS6KA2 C-terminal kinase domain; cell-free assay; 0.1 µM): 94%

COc1ncc2cc3ccccc3nc2c1C#N
remaining binding (RPS6KA2 N-terminal kinase domain; cell-free assay; 5 µM): 91%

O=C(c1ccc(Nc2ncc(Cl)c(-c3ccc(Cl)s3)n2)cc1)N1CCC(N2CCCC2)CC1
remaining binding (RPS6KA2 N-terminal kinase domain; binding; 1 µM): 100%

FC(F)(F)Oc1cccc(-c2cnc3ccc(-c4ccncc4)nn23)c1
remaining binding (RPS6KA2 C-terminal kinase domain; binding; 5 µM): 82%

c1cncc(-c2cccc(Nc3nccc(NC4CCCCC4)n3)c2)c1
remaining binding (RPS6KA2 C-terminal kinase domain; binding; 10 µM): 100%

c1cnn2ncc(-c3ccnc(N4CCC45COC5)n3)c2c1
remaining binding (RPS6KA2 C-terminal kinase domain; binding; 1 µM): 85%

O=C(c1ccc(Nc2nccc(-c3cc4ccccc4s3)n2)cc1)N1CCC(N2CCCC2)CC1
remaining binding (RPS6KA2 C-terminal kinase domain; binding; 1 µM): 74%

Cc1cnn2ncc(-c3ccnc(N(C)C)n3)c2c1
remaining binding (RPS6KA2 C-terminal kinase domain; binding; 1 µM): 100%

Cc1cnc(Nc2ccc(C(=O)N3CCC(N4CCCC4)CC3)cc2)nc1-c1cc2ccccc2s1
remaining binding (RPS6KA2 C-terminal kinase domain; binding; 1 µM): 95%

CS(=O)(=O)c1cc(C2(NC(=O)c3cncc4c3cnn4-c3ccc(F)cc3)CC2)ccn1
remaining binding (RPS6KA2 C-terminal kinase domain; cell-free assay; 1 µM): 88%

CNC(=O)[C@@H]1CC[C@@H](n2c(-c3ccc4cnccc4c3)nc3ccc(C(=O)NCc4cccc(C(N)=O)c4)cc32)C1
remaining binding (RPS6KA2 C-terminal kinase domain; binding; 1 µM): 91%

N#CC1(c2ccccn2)CCN(Cc2cc(C(=O)N3CCCC3)c(=O)n3ccccc23)CC1
remaining binding (RPS6KA2 N-terminal kinase domain; cell-free assay; 1 µM): 88%

O=C(c1ccc(Nc2ncc(Cl)c(-c3cc4ccccc4s3)n2)cc1)N1CCC(N2CCCC2)CC1
remaining binding (RPS6KA2 C-terminal kinase domain; binding; 1 µM): 100%

CCOCCn1cc(C(=O)Nc2ccc(-n3nc(-c4cccnc4)cc3C(F)(F)F)cn2)ccc1=O
remaining binding (RPS6KA2 N-terminal kinase domain; cell-free assay; 1 µM): 84%

C=CC(=O)N1CCC(C(=O)NCC(=O)N2CCN(c3nc(-c4cnc(N)nc4C(F)F)nc(N4CCOCC4)n3)CC2)CC1
remaining binding (RPS6KA2 N-terminal kinase domain; binding; 1 µM): 82%

O=S(=O)(NC1CCC(c2cc(F)ccc2F)(S(=O)(=O)c2ccc(Cl)cc2)CC1)C(F)(F)F (stereo not drawn)
remaining binding (RPS6KA2 C-terminal kinase domain; cell-free assay; 1 µM): 95%

CN(c1nccc(-c2cnn3ncccc23)n1)C1CC1
remaining binding (RPS6KA2 C-terminal kinase domain; binding; 1 µM): 100%

CN1CCN(c2cnc3c(C4CCN(C(=O)c5ccc(OC(F)(F)F)cc5N)CC4)ncnc3c2)CC1
remaining binding (RPS6KA2 C-terminal kinase domain; cell-free assay; 1 µM): 100%

O=C(NCCCN1CCOCC1)c1ccc(Nc2ncc(Cl)c(-c3ccc(Cl)s3)n2)cc1
remaining binding (RPS6KA2 N-terminal kinase domain; binding; 1 µM): 100%
